A selection: hits, their analogues and other compounds. The true share with any hit is near 3%.
PfHsp90 yeast 2 = growth inhibition of yeast expressing Plasmodium Hsp90. actives 0.32% (n = 310,000). inhibition, % at 9.4 µM. AID 504621. S. cerevisiae expressing PfHsp90, BacTiter-Glo ATP, 48 h; yeast lacking PDR1 and PDR3 efflux regulators;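 active = every replicate shows inhibition above about 80%, whatever the replicate mean, limit read from the data; inconclusive = mean inhibition reaches the set limit but some replicate falls short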;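 also: 0% = DMSO neutral controls and 100% = 20 µM radicicol positive controls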
HSF-1 act = increases HSF-1 driven luciferase reporter signal | NIH3T3-HGL HSF-1 luciferase reporter, MG132, 8 h; 100% = twice DMSO control signal | activation, % at 9 µM | actives 1.7% (n = 300,000) | AID 504408;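 active = mean replicate activation of at least 50% with a set share of replicates each reaching 50%; inconclusive = only one of those two conditions met; inactive = mean below 50% and too few replicates reaching it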;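 also: 0% = median of the neutral control wells and 100% = twice that signal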
Glyco luc inh = blocks N-linked glycosylation in D54 reporter cells. D54 ERlucT glycosylation luciferase reporter, 24 h; percent of 100 nM tunicamycin response. reporter increase, % at 12.5 µM. actives 0.23% (n = 360,000);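 active = mean luciferase reporter signal, scaled so untreated is 0 and the glycosylation-blocking control 100, at or above a set limit in every replicate; inconclusive = mean reaches the limit but not every replicate does; inactive = mean below the limit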;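 also: luciferase carries N-glycosylation sites so blocking glycosylation raises the light; 0% = median of neutral control wells and 100% = median of 100 nM tunicamycin wells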
CaV13 ICDI inh = Primary screen for inhibitors of IQ motif and Ca2+-dependent inactivation inhibitor domain binding in CACNA1D, Förster resonance energy transfer in living cells, … | actives 0.098% (n = 340,000) | inhibition, % at 12.3 µM | HEK cells, CFP/YFP FRET ICDI-IQ, plate reader, 10 min; percent FRET-ratio fall versus neutral wells;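 active = mean replicate inhibition of at least 30% and at least 1% of replicates passing that level; inconclusive = only one of the two criteria is met; inactive = neither criterion is met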;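 also: 0% = median of the neutral control wells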
T cruzi inh = T. cruzi replication inhibition; actives 1.4% (n = 300,000); inhibition, % (no concentration beside the values); T. cruzi beta-gal in NIH3T3, luminescence, 90 h;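 active = mean inhibition across valid replicates above about 55%, limit read from the data; inconclusive = mean below that limit but half or more replicates reach it; inactive = mean below it, under half of replicates reach it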;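 also: signal also drops with host cell toxicity which is not excluded here; 0% = plate median of DMSO wells and 100% = zero luminescence signal; higher percent means less beta-gal luminescence so fewer parasites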
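Read-out: Parasite load inhibition, % | Test system: Mouse NIH/3T3 fibroblasts infected with β-gal-expressing T. cruzi Tulahuen C4 | Amount: 5,000 cells/well | Medium: DMEM, 2% fetal bovine serum | Signal: GalScreen β-gal luminescence, detergent lysis, 60 min | Timing: 3 h attach, ≥90 h co-culture | Also added: Tulahuen C4 trypomastigotes, 5000/well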
PvdQ inh = P. aeruginosa PvdQ acylase inhibition. actives 0.063% (n = 340,000). AID 488965. purified PvdQ acylase, fluorescence plate reader. inhibition, % at 10 µM; in the data active = inhibition above about 30%, passing the limit was not always enough; inconclusive = no clear call, values can overlap the other calls;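 also: 0% = vehicle neutral wells and 100% = reference inhibitor wells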
Starred values were filed as active, the others as inactive; ! = a repeat was not active.

`O=C(Cc1ccc([N+](=O)[O-])cc1)Nc1cc(C(F)(F)F)cc(C(F)(F)F)c1` gave PfHsp90 yeast 2 5, HSF-1 act 3, Glyco luc inh -9, CaV13 ICDI inh -5, T cruzi inh 70* and PvdQ inh 1.
For CCC(=O)Nc1cccc(NC(=S)NC(=O)c2cccs2)c1 the results were PfHsp90 yeast 2 -3, HSF-1 act 79*, Glyco luc inh 2, CaV13 ICDI inh -5, T cruzi inh -6 and PvdQ inh -1.
For Fc1ccc(/C=N/Nc2nc3ccccc3[nH]2)cc1F the results were PfHsp90 yeast 2 29, HSF-1 act 95*, Glyco luc inh 0, CaV13 ICDI inh -11, T cruzi inh 9 and PvdQ inh -7.
For COc1cc(C(=O)N2CCCC(C)(C(=O)NS(=O)(=O)C3CC3)C2)cc(OC)c1OC (stereo not given) the results were Glyco luc inh 5 and CaV13 ICDI inh -6.
C[N+](C)(C)CCCCCC[N+](C)(C)C was read as PfHsp90 yeast 2 15, HSF-1 act 0, Glyco luc inh 1, CaV13 ICDI inh -5, T cruzi inh -5 and PvdQ inh -10.
COc1ccc(-c2oc3c(c2C#CC2(O)CCCCC2)C(OC)CCC3)cc1 (stereo not given) was read as CaV13 ICDI inh -9.
`COc1ccc2c(c1)CCC1=C2NC(=S)NC1c1ccc(N(C)C)cc1` (stereo not given) gave PfHsp90 yeast 2 -56, HSF-1 act 3, Glyco luc inh -4, CaV13 ICDI inh -3, T cruzi inh 66* and PvdQ inh -9.
Screening CC(/C=N/NC(=O)c1n[nH]c2c1CCC2)=C\c1ccccc1 returned PfHsp90 yeast 2 -5, HSF-1 act -5, Glyco luc inh 2, CaV13 ICDI inh -8, T cruzi inh 47 and PvdQ inh 5.
C=CCOC(=O)C1=C(C)Nc2ncnn2C1c1cccs1 (stereo not given) was read as PfHsp90 yeast 2 6, HSF-1 act 10, Glyco luc inh 3, CaV13 ICDI inh -7, T cruzi inh -2 and PvdQ inh 2.
Cc1ccc(Nc2ccc([N+](=O)[O-])nc2[N+](=O)[O-])cc1 was read as PfHsp90 yeast 2 1, HSF-1 act -14, Glyco luc inh 2, CaV13 ICDI inh -5, T cruzi inh 62* and PvdQ inh 7.
CC(C)(c1ccccc1)c1ccc(OCC(O)CNC2CCN(Cc3ccccc3)CC2)cc1 (stereo not given) was read as PfHsp90 yeast 2 -24, HSF-1 act 5, Glyco luc inh -5, CaV13 ICDI inh -19, T cruzi inh 62* and PvdQ inh -4.
Screening O=C(Cn1cnc2cc([N+](=O)[O-])ccc2c1=O)Nc1ccccc1-c1ccccc1 returned PfHsp90 yeast 2 -22, HSF-1 act -7, Glyco luc inh -3, CaV13 ICDI inh 3, T cruzi inh 58* and PvdQ inh -10.
Screening Cc1ccc(Nc2cc(C)nc(-c3ccccc3)n2)cc1 returned PfHsp90 yeast 2 32, HSF-1 act 52*, Glyco luc inh 1, CaV13 ICDI inh -19, T cruzi inh 8 and PvdQ inh 9.
CC1(C)CC(=O)C2=C(C1)N1C(=C(C#N)C2c2ccc(Cl)cc2)N=C(N)c2ccccc21 (stereo not given) was read as PfHsp90 yeast 2 -24, HSF-1 act 76*, Glyco luc inh 3, CaV13 ICDI inh -2, T cruzi inh 44 and PvdQ inh 0.
O=C(NNc1c2ccccc2nc2ccccc12)c1ccc(O)cc1 was read as PfHsp90 yeast 2 -2, HSF-1 act -8, Glyco luc inh 9, CaV13 ICDI inh 44*, T cruzi inh 0 and PvdQ inh 2.
O=C(NCc1ccc(N2CCCC2=O)cc1)Nc1ccccc1 was read as PfHsp90 yeast 2 -11, HSF-1 act 54*, Glyco luc inh 0, CaV13 ICDI inh -5, T cruzi inh -8 and PvdQ inh -7.
For O=C(CSc1nc2c(c(=O)[nH]1)CCC2)Nc1ccc(F)cc1 the results were PfHsp90 yeast 2 10, HSF-1 act 68*, Glyco luc inh 3, CaV13 ICDI inh -4, T cruzi inh -10 and PvdQ inh -10.
Screening Oc1ccc(/C=N/Nc2nc(-c3cccnc3)nc3ccccc23)c(O)c1 returned PfHsp90 yeast 2 18, HSF-1 act 19, Glyco luc inh 8, CaV13 ICDI inh -4, T cruzi inh -19 and PvdQ inh -11.
For COc1ccc(-c2cc3ccccc3oc2=O)cc1NC(=O)c1ccc(Br)o1 the results were PfHsp90 yeast 2 -34, HSF-1 act 5, Glyco luc inh -4, T cruzi inh 8 and PvdQ inh -14.
`O=C(O/N=C(\c1ccccc1)c1ccccn1)c1ccc(Cl)c(Cl)c1` gave PfHsp90 yeast 2 11, HSF-1 act 62*, Glyco luc inh 5, CaV13 ICDI inh -4, T cruzi inh -6 and PvdQ inh 0.
Cc1cc2ccccn2c1C(=O)c1cc([N+](=O)[O-])cc([N+](=O)[O-])c1 was read as PfHsp90 yeast 2 13, HSF-1 act 11, Glyco luc inh 2, CaV13 ICDI inh -4, T cruzi inh 65* and PvdQ inh 0.
Screening CN(C)CCN(C(=O)c1ccc2ccccc2c1)c1nc2ccc(F)cc2s1 returned PfHsp90 yeast 2 3, HSF-1 act 10, Glyco luc inh -3, T cruzi inh 31 and PvdQ inh -7.
Cc1cc2ncn(/N=C/c3ccc([N+](=O)[O-])s3)c2cc1C was read as PfHsp90 yeast 2 -53, HSF-1 act 25, Glyco luc inh -1, CaV13 ICDI inh -5, T cruzi inh 38 and PvdQ inh 7.
CC(=O)N(c1nc2ccccc2s1)N1C(=O)c2ccccc2C1=O was read as CaV13 ICDI inh -3.
Screening Cc1ccc(S(=O)(=O)c2cc3ccccc3oc2=O)cc1 returned PfHsp90 yeast 2 21, HSF-1 act 7, Glyco luc inh -6, CaV13 ICDI inh -5, T cruzi inh -5 and PvdQ inh -8.
COC(=O)c1ccc(COn2nnc3ccccc32)cc1 was read as PfHsp90 yeast 2 -33, HSF-1 act 59*, Glyco luc inh -6, CaV13 ICDI inh -4, T cruzi inh 14 and PvdQ inh -1.
For Cc1ccc(-c2nc(C(=O)NCC3CCCO3)cc3c2[nH]c2ccccc23)cc1 (stereo not given) the results were HSF-1 act -9, Glyco luc inh 2, T cruzi inh 53 and PvdQ inh -12.
COCc1cc(N2CCN(C(=O)OC(C)(C)C)C[C@H]2C)ccc1N1CC[C@@H](O)C1 was read as CaV13 ICDI inh -4.
O=C(Nc1ccc(F)cc1)Nc1csc2ccccc12 was read as HSF-1 act 61*, Glyco luc inh -2, CaV13 ICDI inh -17 and T cruzi inh 32.
CC(C)COC(=O)N1CCCCC1c1cc(C(=O)NCc2ccc(F)cc2)no1 (stereo not given) was read as Glyco luc inh -3 and CaV13 ICDI inh -9.

Screens from PubChem.
